Reference: ChEMBL document CHEMBL4304770, “Discovery of Irreversible Inhibitors Targeting Histone Methyltransferase, SMYD3” (ACS Med Chem Lett, 2019)
Active and inactive are the calls of the source. The calls are words filed in the database; no cut-off is given here.

Legend:
[1] = target: T1, Histone-lysine N-methyltransferase SMYD3 (Homo sapiens, UniProt Q9H7B4); assay: Inhibition of SMYD3 (unknown origin) using MAP3K2 peptide as substrate pretreated for 30 mins followed by substrate addition and measured after 30 mins by MTase Glo reagent based luminescence assay
T1 sequence (Q9H7B4 whole entry): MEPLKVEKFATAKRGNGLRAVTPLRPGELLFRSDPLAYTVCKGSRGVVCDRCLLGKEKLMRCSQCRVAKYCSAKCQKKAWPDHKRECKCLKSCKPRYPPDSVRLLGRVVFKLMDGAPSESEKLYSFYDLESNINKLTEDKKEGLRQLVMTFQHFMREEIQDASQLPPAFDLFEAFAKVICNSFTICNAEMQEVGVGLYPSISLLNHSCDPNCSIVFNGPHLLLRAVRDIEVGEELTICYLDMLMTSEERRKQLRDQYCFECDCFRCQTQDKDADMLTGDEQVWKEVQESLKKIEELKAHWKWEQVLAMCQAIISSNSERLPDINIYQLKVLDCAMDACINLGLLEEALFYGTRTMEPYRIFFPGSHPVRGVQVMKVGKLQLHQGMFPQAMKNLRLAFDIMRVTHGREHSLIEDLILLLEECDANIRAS
Summary of the method: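 SMYD3 IC50 values taken as mean of duplicate experiments.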

[2] = Apparent intrinsic clearance in human liver microsomes measured upto 60 mins by LC-MS/MS analysis; type: ADME, Microsome; details: 1 h
[3] = Metabolic stability in human liver microsomes assessed as half life preincubated for 5 mins followed by NADPH addition measured upto 60 mins by LC-MS/MS analysis; type: ADME, Microsome
[4] = target: T2, Histone-lysine N-methyltransferase SMYD3 (Homo sapiens) (UniProt Q9H7B4); assay: Inhibition of SMYD3 in human HepG2 cells assessed as inhibition of cell proliferation incubated for 3 days by CellTiter-Glo luminescent assay; type: cell-based
T2 sequence (whole entry): T1 sequence (Q9H7B4 whole entry)

[5] = Metabolic stability in mouse liver microsomes assessed as half life preincubated for 5 mins followed by NADPH addition measured upto 60 mins by LC-MS/MS analysis; type: ADME, Microsome
[6] = Apparent intrinsic clearance in mouse liver microsomes measured upto 60 mins by LC-MS/MS analysis; type: ADME, Microsome; details: 1 h
[7] = target: T2, Histone-lysine N-methyltransferase SMYD3 (Homo sapiens); assay: Inhibition of SMYD3 in human HepG2 cells assessed as decrease in MAP3K2 methylation at 20 uM incubated for 24 hrs by cIEF based immunoassay relative to control; type: cell-based
Summary of the method: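 HepG2 cells exposed to 20 μM for 24 h, DMSO control. MAP3K2-me2/me3 quantified by capillary isoelectric focusing in a nanofluidic proteomic immunoassay. Levels expressed relative to DMSO-treated cells.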

[8] = target: T2, Histone-lysine N-methyltransferase SMYD3 (Homo sapiens); assay: Inhibition of SMYD3 in human HepG2 cells assessed as inhibition of anchorage-independent colony formation in 3D culture cells incubated for 1 to 2 weeks by thiazolyl blue tetrazolium bromide based; type: cell-based
[9] = Apparent permeability across basolateral to apical side in human Caco2 cells by LC-MS/MS analysis; type: ADME, cell-based; details: Caco-2
[10] = Apparent permeability across apical to basolateral side in human Caco2 cells by LC-MS/MS analysis; type: ADME, cell-based; details: Caco-2
[11] = GSH reactivity in pH 7.4 phosphate buffer assessed as pseudo first -order rate constant at 0.25 mM in presence of glutathione by HPLC-MS analysis; type: physicochemical; details: pH 7.4, 250 µM
[12] = target: T1, Histone-lysine N-methyltransferase SMYD3; assay: Irreversible inhibition of SMYD3 (unknown origin) using MAP3K2 peptide as substrate pretreated for 5 mins followed by substrate addition and measured after 60 mins by MTase Glo reagent based luminescence assay
[13] = target: T2, Histone-lysine N-methyltransferase SMYD3 (Homo sapiens); assay: Irreversible inhibition of SMYD3 (unknown origin) using MAP3K2 peptide as substrate assessed as kinact/Ki ratio pretreated for 5 mins followed by substrate addition and measured after 60 mins by MTase Glo reagent based luminescence assay
[14] = target: T2, Histone-lysine N-methyltransferase SMYD3 (Homo sapiens); assay: Irreversible inhibition of SMYD3 (unknown origin) using MAP3K2 peptide as substrate assessed as Kinact pretreated for 5 mins followed by substrate addition and measured after 60 mins by MTase Glo reagent based luminescence assay
[15] = tested on: HepG2; assay: Downregulation of SMYD3 in human HepG2 cells at 5 to 20 uM incubated for 24 hrs by Western blot analysis; type: functional
Summary of the method: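 SMYD3 protein in HepG2 cells probed by Western blot after exposure at 5 and 20 μM, with DMSO control for comparison.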

| IC50 [1] [µM] | CLH(app) [2] [uL/min/mL] | half-life [3] [min] | half-life [5] [min] | CLH(app) [6] [uL/min/mL] | Compound | other results |
| --- | --- | --- | --- | --- | --- | --- |
| 0.36 |  |  |  |  | CCCCOC(=O)N1CCN(C(=O)c2ccc3c(Cl)c4c(nc3c2)CCCC4)CC1 |  |
| > 750 |  |  |  |  | CCOC(=O)N1CCN(C(=O)c2ccc3cc4c(nc3c2)CCCC4)CC1 |  |
| 0.17 | 43 | 21 | 16 | 58 | CCCOC(=O)N1CCN(C(=O)c2ccc3c(Cl)cc(-c4ccccc4)nc3c2)C[C@H]1C | GI50 [4]: 24.4 µM; inhibition [7]: 55%; GI50 [8]: 0.79 µM |
|  |  |  |  |  | CCCOC(=O)N1CCN(C(=O)c2ccc3c(Cl)c4c(nc3c2)CC(CN)CC4)CC1 (stereo not drawn) | Papp B→A [9]: 16.2 ×10⁻⁶ cm/s; Papp A→B [10]: 4.43 ×10⁻⁶ cm/s |
| 132 |  |  |  |  | NCCOC(=O)N1CCN(C(=O)c2ccc3c(Cl)c4c(nc3c2)CCCC4)CC1 |  |
| 0.067 |  |  |  |  | CCCOC(=O)N1CCN(C(=O)c2ccc3c(Cl)c4c(nc3c2)CC(CN)CC4)[C@@H](C)C1 (stereo partly drawn) | K [11]: 0.5 ×10⁻³ /min |
| 30.5 |  |  |  |  | CCOC(=O)N1CCN(C(=O)c2ccc3c(Cl)c4c(nc3c2)CCC4)CC1 |  |
| 4.78 | 107 | 9 | 4 | 245 | CCOC(=O)N1CCN(C(=O)c2ccc3c(Cl)c4c(nc3c2)CCCC4)CC1 | GI50 [4]: > 100 µM |
|  |  |  |  |  | CCCOC(=O)N1CCN(C(=O)c2ccc3c(Cl)c4c(nc3c2)CCCC4)C(C)C1 (racemic) | K [11]: 0.8 ×10⁻³ /min |
| 0.37 |  |  |  |  | CCCOC(=O)N1CCN(C(=O)c2ccc3c(Cl)c4c(nc3c2)CCCC4)CC1 |  |
|  | 23 | 40 | 1 | 750 | CCCOC(=O)N1CCN(C(=O)c2ccc3c(Cl)ccnc3c2)CC1 |  |
| 0.37 | 26 | 36 | 41 | 22 | CCCOC(=O)N1CCN(C(=O)c2ccc3c(Cl)cc(-c4ccc(C)cc4)nc3c2)CC1 |  |
|  | 32 | 28 | 22 | 43 | CCCOC(=O)N1CCN(C(=O)c2ccc3c(Cl)cc(-c4ccc(OC)cc4)nc3c2)CC1 | GI50 [4]: > 100 µM |
| 0.25 |  |  |  |  | CCCOC(=O)N1CCN(C(=O)c2ccc3c(Cl)c4c(nc3c2)CCCC4)[C@H](C)C1 |  |
| > 750 |  |  |  |  | CCOC(=O)N1CCN(C(=O)c2ccc3c(C)c4c(nc3c2)CCCC4)CC1 |  |
| 20.4 |  |  |  |  | CCOC(=O)N1CCN(C(=O)c2ccc3c(Cl)c4c(nc3c2)CCCCC4)CC1 |  |
|  | 53 | 17 | 46 | 20 | CCCOC(=O)N1CCN(C(=O)c2ccc3c(Cl)cc(-c4ccc(C(=O)NC)cc4)nc3c2)CC1 | Ki [12]: 3.06 µM; Ratio [13]: 692 M⁻¹ s⁻¹; Kinact [14]: 0.127 min⁻¹; GI50 [4]: > 100 µM |
| > 250 |  |  |  |  | CCCOC(=O)N1CCN(C(=O)c2ccc3ccc(-c4ccccc4)nc3c2)C[C@H]1C | GI50 [4]: 60.8 µM; inhibition [7]: inactive; GI50 [8]: > 10 µM |
| 0.3 | 28 | 33 | 13 | 70 | CCCOC(=O)N1CCN(C(=O)c2ccc3c(Cl)cc(-c4ccccc4)nc3c2)CC1 | Ki [12]: 3.9 µM; Ratio [13]: 833 M⁻¹ s⁻¹; Kinact [14]: 0.193 min⁻¹; GI50 [4]: > 100 µM |
|  |  |  |  |  | C=CC(=O)Nc1cccc(OC)c1 | K [11]: 3.4 ×10⁻³ /min |
| 123 |  |  |  |  | COC(=O)N1CCN(C(=O)c2ccc3c(Cl)c4c(nc3c2)CCCC4)CC1 |  |
| 0.14 |  |  |  |  | CCCOC(=O)N1CCN(C(=O)c2ccc3c(Cl)c4c(nc3c2)CCCC4)[C@@H](C)C1 |  |
| > 750 |  |  |  |  | NCCCC(=O)N1CCN(C(=O)c2ccc3c(Cl)c4c(nc3c2)CCCC4)CC1 |  |
| 0.0117 | 20 | 35 | 52 | 13 | CCCOC(=O)N1CCN(C(=O)c2ccc3c(Cl)cc(-c4ccc(C5(N)CC5)cc4)nc3c2)C[C@H]1C | Ki [12]: 0.44 µM; Ratio [13]: 2110 M⁻¹ s⁻¹; Kinact [14]: 0.055 min⁻¹; GI50 [4]: 17.7 µM; inhibition [7]: 66%; inhibition (INH) [15]: 50%; GI50 [8]: 1.04 µM |
